Results on 38 compounds are retold here after ChEMBL document CHEMBL4002598, “Fusaric acid and analogues as Gram-negative bacterial quorum sensing inhibitors” (Eur J Med Chem, 2017).

≈ marks a conversion by molar mass, not a printed value. Calls of active or inactive are those of the source. No cut-off for these calls is given here.

Data set [1] has as its system Escherichia coli. As to the kind of experiment: Growth inhibition of Escherichia coli at 0.39 to 100 ug/ml. In a few lines:
(§1)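 luxI-gfp E. coli reporter grown 16 h at 37 °C, shaking 180 rpm, then diluted to OD450 0.1 in BT minimal medium with 10% A10, 0.5% glucose and 0.5% Casamino Acids. 3-oxo-C6-HSL added at 10 nM final. Compounds run in triplicate as 2-fold dilutions from 100 μg/ml. GFP (ex 485/em 535) and OD450 read every 15 min for 14 h at 34 °C. IC50 taken from GFP curves.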

The target of data set [2] is T1, HTH-type quorum-sensing regulator RhlR (Pseudomonas aeruginosa (strain ATCC 15692 / PAO1 / 1C / PRS 101 / LMG12228)) (UniProt P54292).
T1 sequence (whole entry): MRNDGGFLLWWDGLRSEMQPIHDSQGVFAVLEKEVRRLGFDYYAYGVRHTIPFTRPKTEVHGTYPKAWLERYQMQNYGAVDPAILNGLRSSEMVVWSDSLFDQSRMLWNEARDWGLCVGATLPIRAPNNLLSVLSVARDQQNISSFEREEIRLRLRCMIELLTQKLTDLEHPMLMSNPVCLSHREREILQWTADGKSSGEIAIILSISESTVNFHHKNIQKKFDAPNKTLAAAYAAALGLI
The experiment in a line: Inhibition of RhlR-dependent quorum sensing activity in Pseudomonas aeruginosa harboring reporter plasmid rhlA-gfp assessed as reduction in GFP expression up to 100 ug/ml measured every 15 mins for 14 hrs by fluorescence assay. In a few lines: (§2)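 P. aeruginosa lasB-gfp and rhlA-gfp reporters, grown 16 h at 37 °C with shaking, then diluted to OD450 0.1 in BT minimal medium (10% A10, 0.5% glucose, 0.5% Casamino Acids). No added signal molecule. Fluorescence at 485/535 nm and growth monitored every 15 min for 14 h at 34 °C. Concentrations up to 100 µg/ml.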

In data set [3] the test system is Escherichia coli. As to the kind of experiment: Inhibition of LuxR-dependent quorum sensing activity in Escherichia coli harboring reporter plasmid LuxI-GFP assessed as reduction in 3-oxo-C6-HSL-induced GFP expression up to 100 ug/ml measured every 15 mins for 14 hrs by fluorescence assay. The essentials:
as §1

The next data set relates to Saccharomyces cerevisiae. The experiment in a line: Inhibition of yeast Pma1 at 100 uM preincubated for 30 mins by spectrophotometric method. The essentials:
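Pma1 purified from Saccharomyces cerevisiae plasma membrane, 0.5 µg per reaction. Enzyme preincubated 30 min at room temperature with 100 µM compound. Reaction buffer: 5 mM ATP, 10 mM MgSO4, 50 mM KNO3, 5 mM NaN3, 3.5 mM molybdate, 20 mM MES-KOH pH 5.9. Run 30 min, then stopped with acidic molybdate/ascorbate/SDS. Released phosphate read at 860 nm after arsenite-citrate treatment (Baginski method).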

In the next data set the test system is Pseudomonas aeruginosa. As to the kind of experiment: Inhibition of LasR-dependent quorum sensing activity in Pseudomonas aeruginosa harboring reporter plasmid lasB-GFP assessed as reduction in GFP expression up to 100 ug/ml measured every 15 mins for 14 hrs by fluorescence assay. In a few lines: as §2
The nature of data set [4]: Inhibition of LuxR-dependent quorum sensing activity in Escherichia coli harboring reporter plasmid LuxI-GFP assessed as reduction in 3-oxo-C6-HSL-induced GFP expression measured every 15 mins for 14 hrs by fluorescence assay. The essentials:
as §1

Regarding `CCCOc1ccc(C(=O)O)nc1`, the “growth inhibition (GI)” value in the data set on Escherichia coli [1] is “Toxic”. Further, the inhibition entry (in data set [2]; with Saccharomyces cerevisiae; in the data set with Pseudomonas aeruginosa) was “inactive” throughout. Besides, the inhibition entry in the data set on Escherichia coli [3] is “Active”.
In general, IC50 refers to the concentration that inhibits the measured activity by half. For the compound `CCOC(=O)c1ccc(-c2ccccc2)cn1`, in the data set with Escherichia coli [1], the “growth inhibition (GI)” value was “Non-Toxic”. Moreover, the inhibition entry (in data set [2]; in the data set with Saccharomyces cerevisiae; in the data set with Pseudomonas aeruginosa) was “inactive” throughout. Also, the IC50 in data set [4] stood at 12 µg/mL (≈ 52.8 µM).
Take `O=C(O)c1ccc(-c2ccccc2)cn1`: the inhibition result (in data set [2]; in the data set on Saccharomyces cerevisiae; in the data set with Pseudomonas aeruginosa) was “inactive” throughout.
Take `COC(=O)c1ccc(-c2ccc3cn(C)nc3c2)cn1`: the inhibition result (in data set [2]; with Saccharomyces cerevisiae; with Pseudomonas aeruginosa) was “inactive” each time.
With `COC(=O)c1ccc(-c2cc(C)nc3ccccc23)cn1`, the inhibition result (in data set [2]; in the data set on Saccharomyces cerevisiae; in the data set with Pseudomonas aeruginosa) was “inactive” throughout.
Take `COC(=O)c1ccc(-c2ccnc3cc(OC)ccc23)cn1`: the inhibition result (in data set [2]; in the data set on Saccharomyces cerevisiae; with Pseudomonas aeruginosa) was “inactive” in each case.
Turning to `COC(=O)c1ccc(OCC(=O)Nc2ccccc2)cn1`, in the data set with Escherichia coli [1], the “growth inhibition (GI)” value is “Non-Toxic”. Moreover, the inhibition entry (in data set [2]; with Saccharomyces cerevisiae; in the data set on Pseudomonas aeruginosa) was “inactive” each time. Besides, the IC50 in data set [4] was found to be 64 µg/mL (≈ 224 µM).
With `O=C(O)COc1ccc(C(=O)O)nc1`, the inhibition entry (in data set [2]; in the data set on Escherichia coli [3]; in the data set with Saccharomyces cerevisiae; in the data set with Pseudomonas aeruginosa) was “inactive” in each case.
With `CCOC(=O)c1ccc(Br)cn1`, the inhibition result (in data set [2]; with Saccharomyces cerevisiae; in the data set on Pseudomonas aeruginosa) was “inactive” each time.
For `COc1ccc2nccc(-c3ccc(C(=O)O)nc3)c2c1`, the “growth inhibition (GI)” value with Escherichia coli [1] was “Non-Toxic”. For the same compound, the inhibition result (in data set [2]; in the data set on Escherichia coli [3]; with Saccharomyces cerevisiae; in the data set on Pseudomonas aeruginosa) was “inactive” throughout.
In the case of `CCOC(=O)c1ccc(CSCC)cn1`, the inhibition entry (in data set [2]; in the data set on Saccharomyces cerevisiae; in the data set on Pseudomonas aeruginosa) was “inactive” in each case.
In the case of `COC(=O)c1ccc(-c2cccc(OC)n2)cn1`, in the data set on Escherichia coli [1], the “growth inhibition (GI)” value is “Non-Toxic”. Moreover, the inhibition result (in data set [2]; with Saccharomyces cerevisiae; in the data set with Pseudomonas aeruginosa) was “inactive” throughout. The IC50 in data set [4] was determined as 95 µg/mL (≈ 389 µM).
Take `CCCOc1ccc(C(=O)OC)nc1`: the “growth inhibition (GI)” value in the data set on Escherichia coli [1] is “Non-Toxic”. The inhibition result (in data set [2]; in the data set with Saccharomyces cerevisiae; in the data set on Pseudomonas aeruginosa) was “inactive” in each case.
`COC(=O)c1ccc(-c2ccnc3ccc(OC)cc23)cn1`: the inhibition result (in data set [2]; in the data set with Saccharomyces cerevisiae; in the data set with Pseudomonas aeruginosa) was “inactive” in each case.
For the compound `O=C(O)c1ccc(-c2cccc3ccccc23)cn1`, the inhibition entry (in data set [2]; with Saccharomyces cerevisiae; in the data set on Pseudomonas aeruginosa) was “inactive” in each case.
`O=C(O)c1ccc(-c2ccnc3ccccc23)cn1`: the inhibition result (in data set [2]; in the data set with Saccharomyces cerevisiae; in the data set with Pseudomonas aeruginosa) was “inactive” each time.
Take `O=C(O)c1ccc(-c2nccs2)cn1`: the “growth inhibition (GI)” value with Escherichia coli [1] is reported as “Non-Toxic”. Besides, the inhibition result (in data set [2]; with Escherichia coli [3]; in the data set with Saccharomyces cerevisiae; with Pseudomonas aeruginosa) was “inactive” each time.
In the case of `O=C(COc1ccc(C(=O)O)nc1)Nc1ccccc1`, the “growth inhibition (GI)” value in the data set with Escherichia coli [1] is given as “Non-Toxic”. Moreover, the inhibition entry (in data set [2]; with Escherichia coli [3]; with Saccharomyces cerevisiae; in the data set with Pseudomonas aeruginosa) was “inactive” in each case.
For the compound `C=CCSS/C=C\C[S+]([O-])CC=C` (stereo not drawn) [(Z)-Ajoene], the IC50 in data set [4] stood at 4 µg/mL (≈ 17.1 µM).
For the compound `COC(=O)c1ccc(-c2nccs2)cn1`, the inhibition entry (in data set [2]; with Saccharomyces cerevisiae; with Pseudomonas aeruginosa) was “inactive” throughout.
For the compound `CCCNC(=O)c1ccc(NCCC)cn1`, the inhibition result (in data set [2]; in the data set on Saccharomyces cerevisiae; in the data set with Pseudomonas aeruginosa) was “inactive” throughout.
As to `O=C(O)c1ccc(-c2ccco2)cn1`, the “growth inhibition (GI)” value with Escherichia coli [1] is “Toxic”. Moreover, the inhibition result (in data set [2]; with Saccharomyces cerevisiae; in the data set on Pseudomonas aeruginosa) was “inactive” throughout. Also, the inhibition result in the data set on Escherichia coli [3] was “Active”.
Take `Cn1cc2ccc(-c3ccc(C(=O)O)nc3)cc2n1`: the inhibition result (in data set [2]; in the data set with Saccharomyces cerevisiae; in the data set on Pseudomonas aeruginosa) was “inactive” in each case.
On to `O=C(O)c1ccc(Cc2ccccc2)cn1`, for which the inhibition entry (in data set [2]; with Saccharomyces cerevisiae; in the data set on Pseudomonas aeruginosa) was “inactive” each time.
As to `COC(=O)c1ccc(-c2ccnc3ccccc23)cn1`, in the data set on Escherichia coli [1], the “growth inhibition (GI)” value is “Non-Toxic”. The inhibition entry (in data set [2]; in the data set with Escherichia coli [3]; in the data set with Saccharomyces cerevisiae; in the data set with Pseudomonas aeruginosa) was “inactive” in each case.
In the case of `COc1ccc2c(-c3ccc(C(=O)O)nc3)ccnc2c1`, the inhibition entry (in data set [2]; with Saccharomyces cerevisiae; with Pseudomonas aeruginosa) was “inactive” each time.
Take `CCOC(=O)c1ccc(-c2cccc3ccccc23)cn1`: the inhibition entry (in data set [2]; with Saccharomyces cerevisiae; in the data set on Pseudomonas aeruginosa) was “inactive” in each case.
Take `COC(=O)c1ccc(-c2ccc(C)s2)cn1`: the inhibition result (in data set [2]; in the data set with Saccharomyces cerevisiae; with Pseudomonas aeruginosa) was “inactive” each time.
For the compound `COC(=O)c1ccc(-c2ccco2)cn1`, the inhibition entry (in data set [2]; in the data set on Saccharomyces cerevisiae; with Pseudomonas aeruginosa) was “inactive” throughout.
On to `O=C(O)c1ccc(Br)cn1`, for which the inhibition result (in data set [2]; in the data set with Saccharomyces cerevisiae; in the data set with Pseudomonas aeruginosa) was “inactive” throughout.
In the case of `O=C(O)c1ccc(OCC2CC2)cn1`, the “growth inhibition (GI)” value in the data set with Escherichia coli [1] is on record as “Toxic”. For the same compound, the inhibition result (in data set [2]; with Saccharomyces cerevisiae; in the data set with Pseudomonas aeruginosa) was “inactive” each time. Besides, the inhibition entry in the data set on Escherichia coli [3] was “Active”.
In the case of `Cc1ccc(-c2ccc(C(=O)O)nc2)cc1`, the inhibition entry (in data set [2]; in the data set on Saccharomyces cerevisiae; in the data set with Pseudomonas aeruginosa) was “inactive” in each case.
For `Cc1cc(-c2ccc(C(=O)O)nc2)c2ccccc2n1`, in the data set with Escherichia coli [1], the “growth inhibition (GI)” value is given as “Non-Toxic”. Also, the inhibition result (in data set [2]; in the data set on Escherichia coli [3]; in the data set on Saccharomyces cerevisiae; in the data set with Pseudomonas aeruginosa) was “inactive” in each case.
In the case of `Cc1ccc(-c2ccc(C(=O)O)nc2)s1`, the inhibition entry (in data set [2]; in the data set on Saccharomyces cerevisiae; in the data set on Pseudomonas aeruginosa) was “inactive” each time.
Turning to `COc1cccc(-c2ccc(C(=O)O)nc2)n1`, the inhibition result (in data set [2]; in the data set on Saccharomyces cerevisiae; in the data set with Pseudomonas aeruginosa) was “inactive” in each case.
For the compound `COC(=O)c1ccc(OCC2CC2)cn1`, the “growth inhibition (GI)” value with Escherichia coli [1] was “Non-Toxic”. Moreover, the inhibition result (in data set [2]; with Saccharomyces cerevisiae; with Pseudomonas aeruginosa) was “inactive” in each case. Moreover, in data set [4], the IC50 came to 14 µg/mL (≈ 67.6 µM).
Regarding `COC(=O)c1ccc(Cc2ccccc2)cn1`, the inhibition entry (in data set [2]; with Saccharomyces cerevisiae; with Pseudomonas aeruginosa) was “inactive” throughout.
As for `CCOC(=O)c1ccc(-c2ccc(C)cc2)cn1`, the inhibition entry (in data set [2]; with Saccharomyces cerevisiae; with Pseudomonas aeruginosa) was “inactive” each time.
